Experiment [1] has as its target Potassium voltage-gated channel subfamily KQT member 1 (Homo sapiens) (UniProt P51787). Nature of the experiment: blockers of human KCNQ1 channel – cell-based, Tl flux, duplicate, confirmation (AID 588353;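 active means primary screen active, with duplicate mean exceeding buffer control mean plus 3 SD of buffer wells, cut at about 28% in these data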;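 further: 0% = buffer control ratio and 100% = XE991 inhibitor control ratio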). Particulars: KCNQ1 cell line, FluxOR thallium flux fluorescence, at 10 µM, active compounds read high. Summed up: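 Read-out basis: Percent inhibition of fluorescence change ratio, scaled buffer to XE991 | Assay system: KCNQ1 CHO cells | Times: Compound exposure 20 min at room temperature | Repeats: Duplicate | Control set: Buffer and XE991 | Measured by: FluxOR thallium flux fluorescence, 10 s baseline plus 110 s | Reagent: Thallium-potassium depolarizing stimulus buffer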

Experiment [2] is described as follows: nonspecific activity in CHO-K1 cells without KCNQ1 – parental CHO cells, Tl flux, counter-screen for KCNQ1 inhibitor project (AID 588366;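 active means mean of duplicate thallium-flux fluorescence ratios in parental host cells more than 5 SD below the buffer control mean, cut at about 0.38 in these data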;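 further: ratio is peak minus minimum fluorescence divided by baseline fluorescence; actives read low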). As to conditions: parental CHO-K1, FluxOR thallium flux fluorescence ratio; at 10 µM; active compounds read low; zero means no signal rise above baseline. Summed up: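 Assay system: untransfected parental CHO-K1 cells / Also added: depolarizing K2SO4 plus Tl2SO4 stimulus, each 12.5 mM in 5x stock / Timing: FluxOR dye loading 90 min, compound exposure 20 min, room temperature / Technique: real-time thallium-sensitive FluxOR dye fluorescence reading / Read-out: baseline-normalized fluorescence amplitude ratio, averaged over duplicates / Replicates: duplicates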
(In general: The purpose of a counterscreen is to sort out artefacts and off-target activity.)

In experiment [3] the target is Potassium voltage-gated channel subfamily KQT member 1 (Homo sapiens) (UniProt P51787). Nature of the experiment: block of human KCNQ1 potassium current – cell-based, automated electrophysiology, orthogonal assay, confirmation (AID 624120;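 active means KCNQ1 current drop exceeding 3 SD of negative control wells, seen in both duplicate runs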). As to conditions: KCNQ1-CHO cells, automated patch clamp current; at 10 µM. In short, it runs like this:
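Material: CHO cells expressing human KCNQ1 potassium channel; replication: duplicates; probe or stimulus: voltage stimulus of 2,000 ms steps to +40 mV, -80 mV holding; measured by: automated perforated-patch voltage clamp using amphotericin B; medium: pH 7.4 external buffer; dosing: single test compound dose of 10 µM final; read-out: steady-state current change vs pre-compound, percent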
In general terms: Patch clamp records ionic current or voltage across a cell membrane.

Experiment [4] concerns the target Potassium voltage-gated channel subfamily KQT member 2 (Rattus norvegicus) (UniProt O88943). Nature of the experiment: block of rat KCNQ2 potassium channel – cell-based, selectivity assay for KCNQ1 inhibitor project (AID 651746).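 On inhibition: 0% = buffer control wells and 100% = XE-991 inhibitor control.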 As to conditions: KCNQ2 cells, FluxOR thallium flux fluorescence, at 10 µM; active compounds read high.
The target of experiment [5] is Potassium voltage-gated channel subfamily E member 1 (Homo sapiens) + Potassium voltage-gated channel subfamily KQT member 1 (Homo sapiens) (UniProt P15382+P51787). Nature of the experiment: block of human IKs channel complex – CHO-K1 cells, thallium flux, FluxOR, selectivity assay for KCNQ1 inhibitor project (AID 652147;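 active means mean percent inhibition of duplicate wells above the buffer-only control mean plus 3 SD of those controls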;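 on inhibition: 0% = buffer only wells and 100% = XE-991 inhibitor control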). Particulars: KCNQ1/KCNE1 cells, FluxOR thallium flux fluorescence, at 10 µM; active compounds read high. Summed up:
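test system = KCNQ1/KCNE1 cells | schedule = 20 min compound pre-incubation at room temperature | detection = FluxOR thallium influx fluorescence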

SMILES strings stand for the structures. The list shows a part of the results. A number with no mark means an inactive call. Calls of active or inactive are those of the source.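 How the source made its calls, unless noted: active means mean percent inhibition of the KCNQ2 thallium signal more than 5 SD above the buffer-only control wells; inactive means the rest.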

Sequence of Potassium voltage-gated channel subfamily E member 1 (Homo sapiens) + Potassium voltage-gated channel subfamily KQT member 1 (Homo sapiens) (P51787 whole entry, looked up): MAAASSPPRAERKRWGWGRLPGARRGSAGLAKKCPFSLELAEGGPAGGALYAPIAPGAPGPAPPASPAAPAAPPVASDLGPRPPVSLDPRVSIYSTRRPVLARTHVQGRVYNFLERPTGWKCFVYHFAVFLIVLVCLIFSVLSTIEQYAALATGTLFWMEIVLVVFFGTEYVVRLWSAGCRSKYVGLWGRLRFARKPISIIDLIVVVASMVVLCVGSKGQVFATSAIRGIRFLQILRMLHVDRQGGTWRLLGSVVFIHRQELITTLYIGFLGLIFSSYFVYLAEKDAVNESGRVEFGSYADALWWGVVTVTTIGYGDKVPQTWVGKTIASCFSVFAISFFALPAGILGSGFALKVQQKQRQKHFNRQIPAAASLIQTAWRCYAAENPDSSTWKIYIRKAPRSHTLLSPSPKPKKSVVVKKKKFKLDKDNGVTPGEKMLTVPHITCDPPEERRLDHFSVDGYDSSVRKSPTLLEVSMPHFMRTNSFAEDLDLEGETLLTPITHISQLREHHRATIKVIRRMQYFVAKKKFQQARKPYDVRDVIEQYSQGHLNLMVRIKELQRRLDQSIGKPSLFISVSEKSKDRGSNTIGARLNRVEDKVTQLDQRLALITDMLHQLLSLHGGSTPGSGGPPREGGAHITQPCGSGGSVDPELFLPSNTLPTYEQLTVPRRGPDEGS
Sequence of Potassium voltage-gated channel subfamily KQT member 2 (Rattus norvegicus) (O88943 whole entry, looked up): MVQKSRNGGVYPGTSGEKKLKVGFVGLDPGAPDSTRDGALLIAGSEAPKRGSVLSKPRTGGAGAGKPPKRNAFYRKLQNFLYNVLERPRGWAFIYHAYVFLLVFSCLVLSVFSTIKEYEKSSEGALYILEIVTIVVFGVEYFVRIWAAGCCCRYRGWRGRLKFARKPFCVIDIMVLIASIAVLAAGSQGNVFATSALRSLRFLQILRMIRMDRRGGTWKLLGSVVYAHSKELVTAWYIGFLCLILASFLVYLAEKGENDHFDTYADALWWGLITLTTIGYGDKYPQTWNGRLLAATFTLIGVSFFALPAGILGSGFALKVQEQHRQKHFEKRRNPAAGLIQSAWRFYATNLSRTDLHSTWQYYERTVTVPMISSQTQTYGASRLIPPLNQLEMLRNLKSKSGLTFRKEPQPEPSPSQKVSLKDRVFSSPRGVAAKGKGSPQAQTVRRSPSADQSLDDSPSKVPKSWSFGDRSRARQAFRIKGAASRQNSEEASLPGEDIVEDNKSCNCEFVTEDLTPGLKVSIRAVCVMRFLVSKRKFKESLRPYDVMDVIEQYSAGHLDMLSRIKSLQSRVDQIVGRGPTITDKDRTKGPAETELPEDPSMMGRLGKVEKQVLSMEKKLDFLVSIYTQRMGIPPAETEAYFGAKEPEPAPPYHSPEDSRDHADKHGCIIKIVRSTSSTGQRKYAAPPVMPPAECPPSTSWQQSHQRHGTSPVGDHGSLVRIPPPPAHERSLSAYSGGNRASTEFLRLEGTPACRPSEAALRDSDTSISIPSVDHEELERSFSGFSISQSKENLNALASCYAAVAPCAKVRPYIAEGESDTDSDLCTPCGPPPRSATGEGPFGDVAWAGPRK
Sequence of Potassium voltage-gated channel subfamily KQT member 1 (Homo sapiens) (P51787 whole entry, looked up): as the sequence (P51787 whole entry, looked up) above

For orientation: inhibition means the relative decrease from the control value, in per cent. As to `C=CCOC(=O)C1=C(C)NC(SCC(=O)OCC)=C(C#N)C1c1ccc(C)cc1` (stereo not given), the inhibition in experiment [1] is 124% (active); in experiment [4] it was 115% (active); in experiment [5], 160% (active). In experiment [2], the fluorescence ratio (Tl flux) was 0.425. Besides, the result in experiment [3] was active.
With `CCOC(=O)C1CCN(c2ncnc3c2oc2ccc(Br)cc23)CC1`, the inhibition was 150% (active) in experiment [1], 129% (active) in experiment [4] and 193% (active) in experiment [5]. Also, the fluorescence ratio (Tl flux) in experiment [2] is 0.39. In addition, in experiment [3], the call was inactive.
Take `Cc1cc(Br)ccc1NC(=O)c1cnc(N2CCN(c3ccccn3)CC2)c2ccccc12`: the inhibition in experiment [1] was 89% (active); in experiment [4], 94.7% (active); in experiment [5], 124% (active). Further, in experiment [2], the fluorescence ratio (Tl flux) was 0.444. In addition, the result in experiment [3] was inactive.
As to `Clc1cccc(-c2nc(NCC3CCCO3)c3ccccc3n2)c1` (stereo not given), the inhibition is 116% (active) in experiment [1], 118% (active) in experiment [4] and 154% (active) in experiment [5]. The fluorescence ratio (Tl flux) in experiment [2] is 0.394. Also, the outcome in experiment [3] was inactive.
The corresponding values for `COc1ccc(Cl)cc1NC(=O)C(C)N1CCc2ccccc21` (stereo not given) are 114% (active), 91% (active), 132% (active), 0.428 and “inactive”.
For the compound `COc1cc(NC(=O)c2ccccc2NS(=O)(=O)c2ccc(Cl)s2)cc(OC)c1`, in experiment [1], the inhibition was 102% (active). For the same compound, the fluorescence ratio (Tl flux) in experiment [2] is 0.419. Further, the result in experiment [4] and in experiment [5] was inactive.
With `Cc1nc(Nc2ccc3c(c2)OCCO3)c2nnn(Cc3ccccc3Cl)c2n1`, the inhibition in experiment [1] was 83% (active); in experiment [4], 96% (active); in experiment [5], 102% (active). Moreover, the fluorescence ratio (Tl flux) in experiment [2] was 0.413.
`CC(C)(CCl)C(=O)Nc1ccc(Sc2ccc(F)cc2)cc1`: the inhibition is 166% (active) in experiment [1] and 111% (active) in experiment [4]. Moreover, the fluorescence ratio (Tl flux) in experiment [2] was 0.393.
With `COc1ccc(C(=O)NC2CCCc3c2cnn3-c2cccc(C)c2C)c(OC)n1` (stereo not given), the inhibition was 132% (active) in experiment [1], 127% (active) in experiment [4] and 184% (active) in experiment [5]. For the same compound, in experiment [2], the fluorescence ratio (Tl flux) was 0.296 (active).
In the case of `Cc1cc(C)cc(NC(=O)NC2CCCCCCC2)c1`, the inhibition in experiment [1] was 146% (active); in experiment [5] it was 164% (active). Moreover, the fluorescence ratio (Tl flux) in experiment [2] was 0.465. Besides, in experiment [3], the outcome was active. Moreover, the call in experiment [4] was inactive.
On to `CSc1nccc(NC(=O)c2ccc(C(C)(C)C)cc2)n1`, for which the results for the inhibition in experiment [1], in experiment [4] and in experiment [5] were 153% (active), 105% (active) and 144% (active), respectively. Moreover, in experiment [2], the fluorescence ratio (Tl flux) is 0.366 (active).
Consider `Cc1cccc(NC(=S)Nc2ccc(Cl)c(Cl)c2)c1`, for which, in experiment [1], the inhibition is 49% (active). The fluorescence ratio (Tl flux) in experiment [2] is 0.565. Further, the result in experiment [4] and in experiment [5] was inactive.
For the compound `Cc1nc(N2CCN(c3ccccn3)CC2)c2c(C)c(C(=O)Nc3ccc(F)cc3)sc2n1`, the inhibition was 146% (active) in experiment [1] and 141% (active) in experiment [4]. For the same compound, the fluorescence ratio (Tl flux) in experiment [2] is 0.324 (active).
On to `CCSc1nsc(NC(=O)Nc2cccc(C(C)=O)c2)n1`, for which the inhibition in experiment [1] is 112% (active). The fluorescence ratio (Tl flux) in experiment [2] was 0.514. Also, the result in experiment [3], in experiment [4] and in experiment [5] was inactive.
`CC(C)OCCCNc1ncnc2c1[nH]c1ccc(F)cc12`: the inhibition in experiment [1] is 95.5% (active). In experiment [2], the fluorescence ratio (Tl flux) was 0.443. In addition, the result in experiment [3] was active. The result in experiment [4] and in experiment [5] was inactive.
As to `O=C(CNCCC1=CCCCC1)Nc1ccccc1N1CCCCCC1`, the inhibition in experiment [1] was 144% (active); in experiment [4], 114% (active); in experiment [5], 175% (active). Further, the fluorescence ratio (Tl flux) in experiment [2] was 0.402. Also, the result in experiment [3] was inactive.
On to `COc1ccc(-c2csc3ncnc(N4CCN(S(=O)(=O)c5cccc(F)c5)CC4)c23)cc1`, for which the inhibition in experiment [1] was 92.5% (active); in experiment [4], 77% (active); in experiment [5], 122% (active). The fluorescence ratio (Tl flux) in experiment [2] is 0.403. Besides, the call in experiment [3] was inactive.
Consider `Cc1cc(C)cc(N(CC(=O)N2CC=C(c3ccccc3)CC2)S(=O)(=O)c2c(C)noc2C)c1`, for which the inhibition in experiment [1] is 78% (active); in experiment [4], 111% (active); in experiment [5], 84% (active). For the same compound, the fluorescence ratio (Tl flux) in experiment [2] is 0.363 (active).
Take `CCn1c(C)c(C)c2cc(C(=O)N3CCN(c4cccc(C)c4C)CC3)ccc21`: the inhibition in experiment [1] is 106% (active); in experiment [4] it was 66.3% (active); in experiment [5], 180% (active). The fluorescence ratio (Tl flux) in experiment [2] is 0.475. In experiment [3], the compound was called inactive.

Values taken from PubChem BioAssay.
